Sampled rows, rich in hits. Any-hit rate of the full collection: about 1.6%.
SKN-1 inh – C. elegans SKN-1 inhibition. C. elegans VP596 Pgst-4::GFP/RFP ratio, acrylamide-induced, 24 h. inhibition, % at 21.8 µM. actives 0.49% (n = 360,000). AID 624304;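 active = interference check ratio from 0.5 to 1.5 plus GFP to RFP signal ratio inhibition reaching or exceeding a fixed threshold, cut at about 30% in these data, passing the limit was not always enough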
MT1-MMP act inh – blocks activation of human MT1-MMP; P50281; HT1080 RFP-PRO-GFP cells, GFP/RFP ratio fluorescence, overnight; percent of plate control window, DMSO zero; GFP/RFP ratio change, % at 20 µM; actives 0.061% (n = 360,000);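 active = GFP/RFP ratio change of at least 30% with cell ATP level not reduced by more than half and red fluorescence within 50% of control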
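Material: RFP-PRO-GFP reporter HT1080 cells. Dosing: single-point 20 µM compound, 1% DMSO. Controls: DMSO and RFP-L50D-GFP cell wells. Timing: cells overnight before dosing, compound overnight, 37 °C, 5% CO2. Measure: GFP/RFP fluorescence ratio.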
Tb MetRS inh – Trypanosoma brucei MetRS inhibition. actives 0.4% (n = 360,000). inhibition, % at 11.9 µM. purified T. brucei MetRS, ATP depletion, Kinase-Glo luminescence;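 active = inhibition above a per-plate cutoff of the control wells' mean inhibition plus 3 SD, cut at about 5.5% in these data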;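 also: 0% = DMSO wells median and 100% = median of wells with control inhibitor compound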
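Assay system: T. brucei methionyl-tRNA synthetase, purified | Medium: HEPES buffer with MgCl2, KCl, DTT, spermine, BSA, pyrophosphatase | Compound: 11.9 µM single point | Incubation: 15 min enzyme-compound preincubation, 2 h reaction, 10 min detection, 25 °C | Measured by: Kinase-Glo luciferase luminescence reporting remaining unconsumed ATP | Measure: % inhibition normalized to control-well medians | Replication: Singlicate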
Arrestin-AP2 inh – inhibitors of human beta-arrestin and AP2 interaction | FITC-arrestin peptide / GST-AP2 beads, flow cytometry; AP2 beta2 appendage carries R879A mutation | inhibition, % at 10 µM | actives 0.31% (n = 340,000);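 active = inhibition above a set limit, near 3 SD of compounds lacking own fluorescence, cut at about 54% in these data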;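 also: plate controls were DMSO wells for no effect and 5 µM unlabelled arrestin peptide for full effect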
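Test system: GST-tagged AP2 beta2-adaptin appendage (R879A) on 4 µm glutathione beads; also added: fluorescein-tagged arrestin peptide at 50 nM final; timing: 12 min plus 1 h, RT; signal: flow cytometry, FL1 (488/535 nm); read-out: percent drop in bead-associated FITC signal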
Rin1-Abl PPI inh – blocks binding of human Rin1 to Abl. P00519+Q13671. actives 0.4% (n = 360,000). TR-FRET Rin1/Abl binding, biochemical. inhibition, % at 7.35 µM; in the data active = inhibition above about 5%, passing the limit was not always enough
* hit, by the source's call; · = not tested or not shown.

SMILES | SKN-1 inh | MT1-MMP act inh | Tb MetRS inh | Arrestin-AP2 inh | Rin1-Abl PPI inh
CCN1C(=O)[C@H]2[C@@H](c3ccc(C)cc3)N[C@]3(CCCN(Cc4ccc(OC)cc4)C3=O)[C@H]2C1=O | -12 | 2 | 0 | · | -1
COc1ccc(NC(=O)CNc2cc(S(=O)(=O)N3CCOCC3)ccc2NCC2CCCO2)cc1 (stereo not given) | 12 | 6 | 1 | -7 | -3
CCCN1C2CCCC1CC(NC(=O)c1ccc(F)cc1)C2 (stereo not given) | 56* | 0 | 1 | -11 | 3
O=C(CSc1nnc(COc2cccc3ccccc23)o1)N1c2ccccc2CCc2ccccc21 | 45* | -9 | -1 | -9 | 5
O=C(Nc1nc(-c2ccccc2)cs1)c1ccccc1F | 53* | -1 | 0 | 28 | 0
COc1ccc2c(c1OC)C(=O)OC2Nc1nc(-c2ccc(-c3ccccc3)cc2)cs1 (stereo not given) | 65* | -11 | -1 | 1 | 0
C(=NNc1nnn(Cc2ccccc2)n1)c1ccccc1 | 2 | 6 | 0 | · | -2
Nc1ccc2nc(CCCCCCc3nc4ccc(N)cc4[nH]3)[nH]c2c1 | -10 | -1 | 0 | 7 | 2
O=C(Nc1cc(C(=O)N2CCCC2)ccc1N1CCCC1)c1ccccc1F | 4 | 6 | 0 | -5 | 0
c1ccc(N2CCN(c3cnc4ccccc4n3)CC2)cc1 | 47* | -1 | 0 | -7 | -5
N/C(=N\OC(=O)c1cccc(Cl)c1)c1cccnc1 | 42* | -5 | 0 | 16 | -2
Cc1ccsc1CNC(=O)C1(C)CCCN1CC(C)C (stereo not given) | -1 | 1 | 0 | · | 0
CN1/C(=C\C=N\O)C(C)(C)c2ccccc21 | 16 | 3 | 0 | 1 | 2
CCN(CC)S(=O)(=O)c1ccc(SCC(=O)c2c(N)n(C3CC3)c(=O)[nH]c2=O)nc1 | 2 | 2 | 0 | · | 0
Cc1ccsc1-c1cc2nc(Nc3ccc(F)cc3)n(C)c(=O)c2s1 | 2 | -5 | 0 | · | 1
CC(=O)N1CCN(c2ccc(NC(=O)c3cc4ccccc4o3)cc2)CC1 | 13 | -1 | 0 | 1 | 1
CCOC(=O)C(C(=O)OCC)c1cc(Br)c2noc3c2c1C(=O)c1ccccc1-3 | 39 | -29 | 0 | 94* | 2
COc1cc(CC(=O)N2c3ccccc3N=C(c3ccccc3)C2C(=O)NCc2ccccc2)cc(OC)c1 (stereo not given) | -10 | -10 | -1 | · | ·
N/C(=N\OC(=O)c1ccc(Cl)c(Cl)c1)c1cccnc1 | 51* | 5 | 0 | 0 | -3
CSc1ccc(S(=O)(=O)N2CCC(C(=O)Nc3ccccc3C(F)(F)F)CC2)cc1 | 42* | -2 | 0 | -9 | 1
CC(=NN1CC(=O)NC1=O)c1ccc([N+](=O)[O-])o1 | 12 | -3 | 0 | 5 | 4
Cc1ccc(S(=O)(=O)N2CCN(C(=O)C(O)c3ccccc3)CC2)cc1 (stereo not given) | -4 | 0 | 0 | · | ·
COc1cc(OC)cc(-c2nc(-c3cccs3)no2)c1 | -1 | -2 | -1 | -3 | 0
O=C(Nc1ccc(F)c(Cl)c1)C1CC2CCC1C2 (stereo not given) | 13 | -5 | 0 | -4 | 0
COc1ccc(C2=Nc3ccccc3N(C(=O)c3cc(Cl)cc(Cl)c3)C2C(=O)NCc2ccccc2)cc1 (stereo not given) | 12 | -6 | 0 | · | ·
SMILES | SKN-1 inh | MT1-MMP act inh | Tb MetRS inh | Arrestin-AP2 inh | Rin1-Abl PPI inh
CCCNC(=O)Nc1ccc2c(c1)OC[C@H](C)N(C(=O)C1CCCCC1)C[C@@H](C)[C@H](OC)CN(C)C2=O | 4 | -2 | 0 | · | ·
O=C(c1ccco1)N1CCN(C/C=C/c2ccccc2)CC1 | 35* | 2 | -2 | 31 | 0
CCc1nnc(NC(=O)CSc2nnc(COc3cccc(C)c3)o2)s1 | 54* | -2 | 0 | 10 | 5
COC(=O)C[C@H](NC(=O)Cn1cc(C)c(=O)[nH]c1=O)C(=O)OC | 12 | 4 | 0 | -8 | -2
CCC(=O)NC(c1ccccc1OC)c1ccc2cccnc2c1O (stereo not given) | 11 | 5 | -1 | 0 | 14*
COc1ccc(S(=O)(=O)Nc2cccc3c2O[C@H](CN(C)C(=O)Nc2ccc4c(c2)OCO4)[C@@H](C)CN([C@H](C)CO)C3=O)cc1 | -2 | -3 | 0 | -8 | 0
COc1cccc(-c2noc(-c3ccoc3C)n2)c1 | 56* | -3 | 0 | 0 | 1
O=C1CCC(C(=O)OCC(=O)N2N=C3/C(=C\c4ccccc4)CCCC3C2c2ccccc2)N1 (stereo not given) | 37* | 0 | 0 | -2 | -2
Cc1cc(/C=C(/C#N)c2nc3ccccc3[nH]2)c(C)n1-c1ccccc1C(=O)O | -1 | -19 | 2 | -31 | -2
COc1ccc(S(=O)(=O)NC(=O)C2(C)CCN2C(=O)CCC2CCCC2)cc1OC (stereo not given) | 22 | -4 | 0 | · | -2
Cc1ccc2nc(/C(C#N)=C\c3ccc([N+](=O)[O-])o3)[nH]c2c1 | 9 | -74 | 1 | 5 | -1
O=C(Cc1n[nH]c(=O)c2ccccc12)Nc1ccc(-c2nnc3n2CCCCC3)cc1 | -2 | -4 | -1 | -2 | 6
CCn1c(SCC(=O)NC2CCCCC2)nnc1-c1cc2cccc(OC)c2o1 | 45* | 2 | -1 | -3 | -6
Clc1cccc(CSc2ncn(-c3ccccc3)n2)c1 | 49* | -1 | -1 | 28 | -5
CN(c1ccccc1)c1nc2ccsc2c(=O)s1 | 43* | -2 | 0 | 3 | -13
Oc1ccc(N=Nc2ccc3c(c2)OCCO3)c2ncccc12 | -5 | 16 | -1 | 34 | 9.2*
O=C(Nc1cccc(-c2csc(Nc3ccccc3)n2)c1)c1ccccc1 | 46* | 5 | 0 | 3 | -4
C[C@@H]1COc2cc(N3CCC[C@@H]3CO)ccc2S(=O)(=O)N1 | 6 | 4 | 0 | · | ·
COc1ccc(OCC(=O)Nc2nccs2)cc1 | 3 | 1 | 0 | -38 | -1
O=C(Nc1nc(-c2ccc(S(=O)(=O)N3CCCC3)cc2)cs1)c1cccs1 | 38* | -11 | -1 | 4 | -2
CCc1ccc(C2C(C#N)=C(N)N(N(C)C)C3=C2C(=O)CCC3)cc1 (stereo not given) | 36* | 0 | -1 | -7 | -1
CC(Oc1ccc(Cl)cc1)C(=O)N(C)CC(=O)Nc1ccc(N2CCOCC2)cc1 (stereo not given) | 11 | -1 | 0 | 0 | -2
O=C(NCc1ccncc1)c1csc([C@@H]2O[C@H](CO)[C@@H](O)[C@H]2O)n1 | 18 | -3 | 0 | · | 3
c1ccc(Cn2nnc3c(NCCN4CCOCC4)ncnc32)cc1 | 44* | 2 | 0 | 16 | -2
CCCCCc1c(-c2ccccc2OC)ncn1CCc1ccccc1OC | -8 | 13 | -1 | · | ·
Cc1nonc1OC(C)CNc1ccc([N+](=O)[O-])cc1 (stereo not given) | 36* | 7 | 0 | 14 | -2
Clc1ccc(-c2nc(CSc3ccccn3)cs2)cc1 | 58* | 0 | 0 | · | -6

Screening results: PubChem, several laboratories
